According to ChEMBL document CHEMBL5724801, “EUbOPEN Chemogenomics Library - Multiplex” (2024):
Several values for one entry are separate records, joined by “and”; a condition that tells them apart may be missing. Equal entries are not always repeated.

System: U2OS
Test: Multiplex assay against U2OS
Format: toxicity, cell-based
Settings: human
In short: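 At seeding, live cells were stained with Hoechst33342, BioTracker Green Microtubule Cytoskeleton Dye, MitoTracker Red and Annexin V Alexa Fluor 680. After compound addition they were imaged on a CQ1 microscope at 37°C and 5% CO2, and CellPathfinder machine-learning gating sorted them into Hoechst high-intensity objects or normal cells, with normal cells further split into healthy, pyknosed or fragmented nuclei and pyknosed cells into mitotic or apoptotic. Tubulin, mitochondrial-mass and membrane-permeability phenotypes are given as per cents of cells with healthy nuclei.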

[1] = 12 h, 1 µM, compound concentration 1 uM
[2] = 12 h, 10 µM, compound concentration 10 uM
[3] = 24 h, 1 µM, compound concentration 1 uM
[4] = 24 h, 10 µM, compound concentration 10 uM
[5] = 48 h, 1 µM, compound concentration 1 uM
[6] = 48 h, 10 µM, compound concentration 10 uM

Compound: C=CC(=O)N1CCC[C@@H](n2nc(C(=O)Nc3ccc(CC(=O)N(C)C)c(C)c3C)c3c(N)ncnc32)C1
- Population Apoptotic (%) [1]: 31.58% and 48.15%
- Population Fragmented Nuclei (%) [1]: 2.15% and 3.28%
- Population Healthy Nuclei (%) [1]: 88.76% and 81.97%
- Population Hoechst High Intensity Objects (%) [1]: 0%
- Population Membrane Permeable-Phenotype (%) [1]: 1.08% and 0.67%
- Population Mitochondria Different-Phenotype (%) [1]: 0.54% and 8.67%
- Population Mitotic Cells (%) [1]: 68.42% and 51.85%
- Population Normal (%) [1]: 100%
- Population Pyknosed Nuclei (%) [1]: 9.09% and 14.75%
- Population Tubulin-Different-Phenotype (%) [1]: 1.08% and 0%
- Total Cell Count [1]: 418 and 183
- Population Apoptotic (%) [2]: 42.86% and 45.45%
- Population Fragmented Nuclei (%) [2]: 1.65% and 3.24%
- Population Healthy Nuclei (%) [2]: 88.47% and 84.86%
- Population Hoechst High Intensity Objects (%) [2]: 0.23% and 0%
- Population Mitotic Cells (%) [2]: 57.14% and 54.55%
- Population Normal (%) [2]: 99.77% and 100%
- Population Pyknosed Nuclei (%) [2]: 9.88% and 11.89%
- Population Tubulin-Different-Phenotype (%) [2]: 0.27% and 3.82%
- Total Cell Count [2]: 426 and 185
- Population Apoptotic (%) [3]: 37.21% and 57.14%
- Population Fragmented Nuclei (%) [3]: 1.84% and 1.69%
- Population Healthy Nuclei (%) [3]: 90.24% and 83.47%
- Population Hoechst High Intensity Objects (%) [3]: 0.18% and 0%
- Population Membrane Permeable-Phenotype (%) [3]: 0.41% and 2.54%
- Population Mitochondria Different-Phenotype (%) [3]: 0.41% and 6.6%
- Population Mitotic Cells (%) [3]: 62.79% and 42.86%
- Population Normal (%) [3]: 99.82% and 100%
- Population Pyknosed Nuclei (%) [3]: 7.92% and 14.83%
- Population Tubulin-Different-Phenotype (%) [3]: 1.02% and 0%
- Total Cell Count [3]: 544 and 236
- Population Apoptotic (%) [4]: 57.14% and 50%
- Population Fragmented Nuclei (%) [4]: 2.56% and 2.27%
- Population Healthy Nuclei (%) [4]: 87.18% and 86.82%
- Population Hoechst High Intensity Objects (%) [4]: 0%
- Population Membrane Permeable-Phenotype (%) [4]: 1.47% and 8.38%
- Population Mitotic Cells (%) [4]: 42.86% and 50%
- Population Normal (%) [4]: 100%
- Population Pyknosed Nuclei (%) [4]: 10.26% and 10.91%
- Population Tubulin-Different-Phenotype (%) [4]: 0.84% and 2.62%
- Total Cell Count [4]: 546 and 220
- Population Apoptotic (%) [5]: 38.38% and 67.35%
- Population Fragmented Nuclei (%) [5]: 2.8% and 4.6%
- Population Healthy Nuclei (%) [5]: 87.64% and 82.86%
- Population Hoechst High Intensity Objects (%) [5]: 0%
- Population Membrane Permeable-Phenotype (%) [5]: 0.66% and 2.16%
- Population Mitochondria Different-Phenotype (%) [5]: 0.11% and 7.41%
- Population Mitotic Cells (%) [5]: 61.62% and 32.65%
- Population Normal (%) [5]: 100%
- Population Pyknosed Nuclei (%) [5]: 9.56% and 12.53%
- Population Tubulin-Different-Phenotype (%) [5]: 0.66% and 0.31%
- Total Cell Count [5]: 1036 and 391
- Population Apoptotic (%) [6]: 50.48% and 54.35%
- Population Fragmented Nuclei (%) [6]: 1.98% and 2.5%
- Population Healthy Nuclei (%) [6]: 87.11% and 83.12%
- Population Hoechst High Intensity Objects (%) [6]: 0.1% and 0.31%
- Population Membrane Permeable-Phenotype (%) [6]: 1.07% and 3.01%
- Population Mitochondria Different-Phenotype (%) [6]: 0.12% and 6.02%
- Population Mitotic Cells (%) [6]: 49.52% and 45.65%
- Population Normal (%) [6]: 99.9% and 99.69%
- Population Pyknosed Nuclei (%) [6]: 10.91% and 14.37%
- Population Tubulin-Different-Phenotype (%) [6]: 0.95% and 1.5%
- Total Cell Count [6]: 963 and 321

Compound: Nc1nc(-c2ccco2)c2cnn(Cc3ccccc3F)c2n1
- Population Apoptotic (%) [1]: 82% and 92%
- Population Fragmented Nuclei (%) [1]: 23%
- Population Healthy Nuclei (%) [1]: 68% and 64%
- Population Hoechst High Intensity Objects (%) [1]: 1% and 0%
- Population Membrane Permeable-Phenotype (%) [1]: 4% and 12%
- Population Mitochondria Different-Phenotype (%) [1]: 2% and 5%
- Population Mitotic Cells (%) [1]: 17% and 7%
- Population Normal (%) [1]: 98% and 99%
- Population Pyknosed Nuclei (%) [1]: 8% and 12%
- Population Tubulin-Different-Phenotype (%) [1]: 3% and 8%
- Total Cell Count [1]: 280 and 109
- Population Apoptotic (%) [2]: 87% and 77%
- Population Fragmented Nuclei (%) [2]: 41% and 20%
- Population Healthy Nuclei (%) [2]: 45% and 72%
- Population Hoechst High Intensity Objects (%) [2]: 5% and 0%
- Population Membrane Permeable-Phenotype (%) [2]: 10% and 5%
- Population Mitochondria Different-Phenotype (%) [2]: 4% and 5%
- Population Mitotic Cells (%) [2]: 12% and 22%
- Population Normal (%) [2]: 94% and 99%
- Population Pyknosed Nuclei (%) [2]: 12% and 7%
- Population Tubulin-Different-Phenotype (%) [2]: 7% and 1%
- Total Cell Count [2]: 197 and 125
- Population Apoptotic (%) [3]: 96% and 84%
- Population Fragmented Nuclei (%) [3]: 19% and 18%
- Population Healthy Nuclei (%) [3]: 70% and 71%
- Population Hoechst High Intensity Objects (%) [3]: 1% and 4%
- Population Membrane Permeable-Phenotype (%) [3]: 4% and 10%
- Population Mitochondria Different-Phenotype (%) [3]: 1% and 3%
- Population Normal (%) [3]: 98% and 95%
- Population Pyknosed Nuclei (%) [3]: 9% and 10%
- Population Tubulin-Different-Phenotype (%) [3]: 2% and 8%
- Total Cell Count [3]: 332 and 127
- Population Apoptotic (%) [4]: 82% and 90%
- Population Fragmented Nuclei (%) [4]: 38% and 19%
- Population Healthy Nuclei (%) [4]: 53% and 73%
- Population Hoechst High Intensity Objects (%) [4]: 5% and 1%
- Population Membrane Permeable-Phenotype (%) [4]: 7% and 5%
- Population Mitochondria Different-Phenotype (%) [4]: 3% and 0%
- Population Mitotic Cells (%) [4]: 17% and 9%
- Population Normal (%) [4]: 94% and 98%
- Population Pyknosed Nuclei (%) [4]: 7%
- Population Tubulin-Different-Phenotype (%) [4]: 5% and 4%
- Total Cell Count [4]: 230 and 157
- Population Apoptotic (%) [5]: 94% and 95%
- Population Fragmented Nuclei (%) [5]: 17% and 16%
- Population Healthy Nuclei (%) [5]: 74% and 67%
- Population Hoechst High Intensity Objects (%) [5]: 1% and 6%
- Population Membrane Permeable-Phenotype (%) [5]: 2% and 5%
- Population Mitochondria Different-Phenotype (%) [5]: 2% and 5%
- Population Mitotic Cells (%) [5]: 5% and 4%
- Population Normal (%) [5]: 98% and 93%
- Population Pyknosed Nuclei (%) [5]: 7% and 15%
- Population Tubulin-Different-Phenotype (%) [5]: 2% and 1%
- Population Apoptotic (%) [6]: 95% and 86%
- Population Fragmented Nuclei (%) [6]: 37% and 23%
- Population Healthy Nuclei (%) [6]: 51% and 69%
- Population Hoechst High Intensity Objects (%) [6]: 11% and 2%
- Population Membrane Permeable-Phenotype (%) [6]: 17% and 12%
- Population Mitochondria Different-Phenotype (%) [6]: 6%
- Population Mitotic Cells (%) [6]: 4% and 13%
- Population Normal (%) [6]: 88% and 97%
- Population Pyknosed Nuclei (%) [6]: 10% and 7%
- Population Tubulin-Different-Phenotype (%) [6]: 11% and 6%
- Total Cell Count [6]: 252 and 196
